# An excerpt weighted towards active compounds, which were near 0.77% of everything screened.
# hIAP inh = human IAP inhibition; P09923; purified IAP, CDP-Star luminescence, 30 min; inhibition, % at 10 µM; 330,000 tested, 0.12% active; AID 2544;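 active means inhibition reaching a set limit with compound at 10 µM in the primary screen, cut at about 35% in these data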;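 further: plate controls were DMSO wells with enzyme for no effect and no-enzyme buffer wells for full effect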
# Target sequence (P09923 whole entry, looked up): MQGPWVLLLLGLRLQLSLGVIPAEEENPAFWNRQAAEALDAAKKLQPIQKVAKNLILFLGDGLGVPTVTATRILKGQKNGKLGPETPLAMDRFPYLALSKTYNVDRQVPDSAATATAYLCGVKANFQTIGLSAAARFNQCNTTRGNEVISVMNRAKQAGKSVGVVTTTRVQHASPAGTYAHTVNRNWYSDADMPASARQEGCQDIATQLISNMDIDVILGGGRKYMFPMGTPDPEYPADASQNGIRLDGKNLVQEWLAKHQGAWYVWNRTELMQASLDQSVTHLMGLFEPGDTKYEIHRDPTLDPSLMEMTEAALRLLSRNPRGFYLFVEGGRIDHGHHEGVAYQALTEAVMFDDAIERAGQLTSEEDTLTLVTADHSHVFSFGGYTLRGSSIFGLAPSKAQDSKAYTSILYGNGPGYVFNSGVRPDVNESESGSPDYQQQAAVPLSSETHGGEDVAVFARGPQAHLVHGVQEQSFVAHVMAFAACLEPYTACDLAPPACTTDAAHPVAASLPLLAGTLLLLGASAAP
# hIAP activ = human IAP activation | activation factor at 10 µM | P09923 | purified human IAP, CDP-Star luminescence, 30 min; hits give high values; 1 = vehicle-only enzyme, 0 = enzyme-free background | 330,000 tested, 0.16% active;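 active means activation factor of the enzyme at least 2-fold when tested at 20 µM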
# bIAP inh = blocks bovine intestinal alkaline phosphatase activity. purified bovine IAP, CDP-star luminescence, 30 min. inhibition, % at 20 µM. 190,000 tested, under 10 active. AID 1019;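 active means over 50% inhibition of intestinal alkaline phosphatase at 20 µM in the single-dose screen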
#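 Assay system – bovine IAP enzyme · Quantity – bovine IAP at 1/65,000,000 final dilution · Detection – CDP-star luminescence signal · Times – 30 min reaction at room temperature · Also added – CDP-star substrate at 30 µM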
# bIAP activator = increases bovine intestinal alkaline phosphatase activity. purified bovine IAP, CDP-star luminescence, 30 min; hits give high values; fold of DMSO-control signal, blank-subtracted. activation factor at 20 µM. 200,000 tested, 0.17% active. AID 1016;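 active means activation factor of 2 or more at 20 µM, a signal rise over negative controls twice the positive control's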
# mIAP act = increases mouse intestinal alkaline phosphatase activity; 330,000 tested, 0.24% active; muIAP, CDP-Star luminescence, 30 min; hits give high values; 1 = vehicle-only enzyme signal, 0 = enzyme-free wells; activation factor at 10 µM;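 active means activation factor of at least 2 at 20 µM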
#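 System: Mouse IAP enzyme | Also added: CDP-Star substrate | Dosing: Compounds dispensed in DMSO | Schedule: 30 min enzyme-substrate-compound incubation at room temperature | Technique: Chemiluminescence readout | Control set: DMSO-only wells and no-enzyme negative control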
# mIAP inh = mouse IAP inhibition; purified mouse IAP, CDP-Star luminescence, 30 min; inhibition, % at 10 µM; 330,000 tested, 0.2% active; AID 2806;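 active means inhibition of at least 40% at 10 µM in the primary screen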;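 further: plate controls were DMSO with enzyme for no effect and no enzyme wells for full effect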
# hIAP act confirm = human IAP activation confirmation; purified IAP, CDP-Star luminescence, 30 min; hits give low values; 880 tested, 10% active; shares compounds with hIAP activ; AID 434926; activation (%Activity, negative = activation), % at 8.3 µM;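 active means at least twofold enzyme activation in any of six single-dose repeats, which the averaged readout prints as negative percent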
# * = called active by the depositor; . = no result given.
SMILES,hIAP inh,hIAP activ,bIAP inh,bIAP activator,mIAP act,mIAP inh,hIAP act confirm
Cc1cc(-c2nn(-c3ccccc3F)cc2CN2CCC(C(N)=O)CC2)c(C)s1,-1,1,-6,1.1,1.1,-11,.
Cc1ccc(OCCNS(=O)(=O)c2ccc(N3CCCC3=O)cc2)cc1C,-8,1.1,-2,1,0.93,8,.
Cc1ccc(-c2cc(C(=O)Nc3cc(C)ccc3C)[nH]n2)c(O)c1,-49,1.5,9,0.9,0.96,4,.
Cc1ccccc1NC(=S)NCCSc1ccc(Cl)cc1,-13,1.1,.,0.4,2,-97,.
CC(C)CC(=O)N(c1nnc(-c2cccnc2)s1)C1CCCC1,22,0.78,.,.,0.98,2,.
O=C1Nc2ccccc2/C1=N\N=C\c1ccc(O)c(O)c1,35*,0.65,.,.,0.64,36,62
COc1ccc(CCNC(=O)c2cc(-c3cc(C)ccc3O)n[nH]2)cc1OC,-168,2.7*,-96,2*,1.7,-68,-9
COc1cccc(/C=N/n2c(C3CCCCC3)n[nH]c2=S)c1,15,0.85,.,.,1,-3,.
Cc1ccccc1-c1noc(CCC(=O)NCc2ccco2)n1,4,0.96,.,.,0.99,1,.
CC(C)NC(=O)/C(C#N)=C\c1ccc(N(C)C)o1,35*,0.65,40,0.6,0.85,15,4
COc1cc(OC)c(OC)cc1/C=N/NC(=O)c1cc(-c2cccn2C)n[nH]1,4,0.96,-22,1.2,0.97,3,.
CS(=O)(=O)N(CC(=O)N1CCOCC1)c1cccc(F)c1,-1,1,.,.,1.1,-8,.
CC(=O)c1ccc(S(=O)(=O)N2CCC(NC(=O)Nc3cccc(F)c3)CC2)cc1,-21,1.2,-13,1.1,1.2,-21,.
Cc1cccc(CN2CCC(CNC(=O)Cn3ncc4c([nH]c5ccccc54)c3=O)CC2)c1,-18,1.2,.,.,1,-4,.
COC(=O)c1ccc(N2NC(=O)/C(=C/c3cc(OC)c(O)c(OC)c3)C2=O)cc1,37*,0.63,.,.,0.87,13,-48
C[C@@H]1O[C@@H](O[C@@H]2C(=O)c3c(O)cc(O)cc3O[C@H]2c2ccc(O)c(O)c2)[C@H](O)[C@H](O)[C@H]1O,35*,0.65,.,.,0.86,14,-43
COC(=O)[C@@H]1CC[C@H](C)[C@@H](c2ccc(C)cc2)N1C(=O)c1ccc(/C=N/O[C@@H](C)c2cn([C@H](CO)Cc3ccccc3)nn2)cc1,4,0.96,9,0.9,0.82,18,.
C(=N\Nc1nc(-c2cccnc2)nc2ccccc12)/c1ccccc1,-2,1,.,.,0.99,1,.
FC(F)(F)c1cccc(NC(=S)NCc2ccccc2)c1,-23,1.2,37,0.6,2.2*,-120,.
COc1cc(NC(C)CCCN)c2ncccc2c1 (stereo unspecified),52*,0.48,.,.,0.99,1,-49
Cc1ccc(C(=O)N(NC2=NS(=O)(=O)c3ccccc32)S(=O)(=O)c2ccc(C)cc2)cc1,-137,2.4*,2,1,1,-2,-27
Cc1cc(C)cc(NC(=S)N2CCCC2)c1,36*,0.64,.,.,1,0,-27
COC(=O)c1ccc(NC(=O)Nc2ccc(F)cc2F)cc1,-4,1,-5,1,1.8,-80,.
O=C(O)CNC(=O)c1ccccc1F,6,0.94,6,0.9,0.95,5,.
COc1ccc(NC(=O)CSCC(=O)Nc2nnc(C)s2)cc1,3,0.97,.,.,0.91,9,.
SMILES,hIAP inh,hIAP activ,bIAP inh,bIAP activator,mIAP act,mIAP inh,hIAP act confirm
CC(C)(C)c1cn(-c2ccc(F)cc2)c(=S)[nH]1,35*,0.65,38,0.6,0.97,3,3
O=C(CCCSc1nc(-c2ccco2)cc(C(F)(F)F)n1)NCc1cccs1,37*,0.63,7,0.9,0.95,5,-29
Cc1cc(C)c(S(=O)(=O)N2CCCC(C(=O)NCc3ccccn3)C2)c(C)c1 (stereo unspecified),4,0.96,.,.,1,0,.
COc1ccccc1NC(=S)NCc1ccccc1,-5,1.1,.,.,0.97,3,.
COc1ccc(NC(=O)/C(C#N)=C\c2cc(C)n(-c3ccc4c(c3)OCO4)c2C)cc1,-108,2.1*,9,0.9,0.86,14,-56
c1ccc(-c2cccc(-c3ccccn3)n2)nc1,-105,2.1*,-16,1.2,1.1,-8,-113*
COc1ccccc1CNC(=O)c1cc(S(=O)(=O)N2CCOCC2)cn1C,2,0.98,.,.,0.88,12,.
COc1ccc(N2CCN(C(=O)CCc3ccc(S(=O)(=O)NC(C)(C)C)cc3)CC2)cc1,-5,1.1,.,.,0.87,13,.
CCCCNC(=O)N(O)C1N(/N=C/c2cccs2)C(=S)SC1(C)C (stereo unspecified),36*,0.64,.,.,1,0,-2
Oc1ccc(-c2csc(-c3ccccc3)n2)cc1O,10,0.9,8,0.9,0.84,16,.
O=C(NNC(=O)c1ncc(Cl)c(Cl)c1Cl)c1ccc(F)cc1,-116,2.2*,.,.,0.89,11,-2
Cc1ccccc1OCc1nc2c3cnn(C)c3ncn2n1,-13,1.1,27,0.7,1.1,-7,.
CS(=O)(=O)c1ccc(Cl)c(NC(=O)Cc2ccsc2)c1,36*,0.64,.,.,1,-2,5
O=C(NN=Cc1cc(Br)c(O)c(Br)c1)c1ccccc1NS(=O)(=O)c1cccs1,-8,1.1,.,.,1,-1,.
Cc1cc([N+](=O)[O-])nn1CC(=O)Nc1ccc(F)cc1,1,0.99,0,1,1,-1,.
Cc1cc(OCc2cc(C(=O)NC3CCC3)no2)cc(C)c1Cl,39*,0.61,.,.,0.98,2,-3
CC(=O)NC(=S)Nc1ccccc1C(=O)Nc1ccccc1,-150,2.5*,-40,1.4,0.79,21,-31
Cc1c(C(C)NC(=O)Nc2ccc(F)cc2F)cnn1C (stereo unspecified),-110,2.1*,-13,1.1,1.1,-5,-47
Nc1nc(CN2CCN(Cc3ccc4c(c3)OCO4)CC2)nc(Nc2ccccc2)n1,-102,2*,-5,1.1,1,-1,-1
CCOc1ccc(-n2c(=O)c3sccc3n(CC(=O)Nc3cccc(OC)c3)c2=O)cc1,5,0.95,-19,1.2,1.1,-11,.
O=C(c1cccs1)N1CCc2ccccc21,-119,2.2*,7,0.9,1.1,-6,4
O=C(N/N=C/c1c(O)ccc2ccccc12)c1[nH]ncc1Br,-120,2.2*,11,0.9,0.77,23,43
COc1cccc(/C=N/NC(=O)c2cc(-c3ccccn3)nc3ccccc23)c1O,-113,2.1*,.,.,1,0,-1

# Source: PubChem BioAssay
